Reference: ChEMBL document CHEMBL1125290, “Bis basic substituted diaminobenzobisthiazoles as potential antiarthritic agents” (1992)
Values joined by “and” are separate entries in the source; they are usually repeats but may differ in a detail not shown here. Equal values may be shown once.

How the values were obtained:
Mus musculus [1] = assay: Percent suppression of plaque forming cells in spleen cell suspension at a dose of 200 mg/kg, po. in AKR mice, p<0.05; type: functional
Rattus norvegicus [2] = assay: Antiinflammatory activity against D-adjuvant arthritis in injected rat paw at the dose of 50 mg/kg by oral administration; type: functional
Rattus norvegicus [3] = assay: Antiinflammatory activity against carrageenan induced rat paw edema (CPE), dosed orally; type: functional
Method in brief: (§1)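 Male Sprague–Dawley rats (150 ± 10 g), five per group. Compound or vehicle given orally in 0.5% methylcellulose 1 h before subplantar injection of 0.1 mL 1% carrageenan in saline into the right hind paw. Paw volume measured by mercury displacement before dosing and 3 h after carrageenan; the difference is the edema volume. ANOVA with Dunnett's t test.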

Mus musculus [4] = assay: Percent suppression of plaque forming cells in spleen cell suspension at a dose of 100 mg/kg, po. in AKR mice, p<0.05; type: functional
Mus musculus [5] = assay: Percent suppression of plaque forming cells in spleen cell suspension at a dose of 50 mg/kg, po. in AKR mice, p<0.05; type: functional
Rattus norvegicus [6] = assay: Antiinflammatory activity against D-adjuvant arthritis in uninjected rat paw at the dose of 50 mg/kg by oral administration; type: functional
Method in brief: (§2)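 Rat developing adjuvant arthritis screen with oral dosing on a prophylactic protocol. Percent change in body weight versus untreated animals was recorded as a preliminary toxicity sign. Significance was assessed against controls by two-tailed Student's t test, p < 0.05.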

Rattus norvegicus [7] = assay: Antiinflammatory activity dosed orally against D-adjuvant arthritis in uninjected rat paw at 50 mg/kg; type: functional; conditions: route oral
Rattus norvegicus [8] = assay: Antiinflammatory activity dosed orally against D-adjuvant arthritis in rat measured by the change in the weight of the body; type: functional
Rattus norvegicus [9] = assay: Antiinflammatory activity dosed orally against carrageenan induced rat paw edema(CPE); type: functional; method in brief: as §1
Rattus norvegicus [10] = assay: Antiinflammatory activity against D-adjuvant arthritis in injected rat paw at the dose of 2.5 mg/kg by oral administration; type: functional
Method in brief: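 Rats dosed orally in a developing adjuvant arthritis screen; swelling of the adjuvant-injected paw scored against untreated arthritic controls. Significance by two-tailed Student's t test, p < 0.05. Percent change in body weight versus untreated animals recorded as a preliminary toxicity indication.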

Rattus norvegicus [11] = assay: Antiinflammatory activity against D-adjuvant arthritis in uninjected rat paw at the dose of 1.0 mg/kg by oral administration; conditions: read-out: Inhibition
Rattus norvegicus [12] = assay: Antiinflammatory activity against D-adjuvant arthritis in injected rat paw at the dose of 1.0 mg/kg by oral administration; type: functional; method in brief: as §2
Rattus norvegicus [13] = assay: Antiinflammatory activity dosed orally against D-adjuvant arthritis in rat.; type: functional
Rattus norvegicus [14] = assay: Antiinflammatory activity dosed orally against D-adjuvant arthritis in injected rat paw at 100 mg/Kg; type: functional; conditions: po
Mus musculus [15] = assay: Percent suppression of plaque forming cells in spleen cell suspension at a dose of 125 mg/kg, po. in AKR mice; type: functional
Rattus norvegicus [16] = assay: Antiinflammatory activity dosed orally against D-adjuvant arthritis in uninjected rat paw at 100 mg/Kg; type: functional; conditions: po
Rattus norvegicus [17] = assay: Antiinflammatory activity dosed orally against D-adjuvant arthritis in injected rat paw at 50 mgKg; type: functional
Rattus norvegicus [18] = organism: Rattus norvegicus; assay: Antiinflammatory activity in D-adjuvant induced arthritis in rat measured by the change in body weight; type: functional; design: concentration or dose not given beside the values
Rattus norvegicus [19] = assay: Antiinflammatory activity dosed orally against carrageenan induced rat paw edema(CPE).value in the parentheses is the dose(mg/kg).; type: functional; method in brief: as §1
Rattus norvegicus [20] = assay: Antiinflammatory activity against D-adjuvant arthritis in uninjected rat paw at the dose of 10 mg/kg by oral administration; type: functional
Rattus norvegicus [21] = assay: Antiinflammatory activity against D-adjuvant arthritis in injected rat paw at the dose of 10 mg/kg by oral administration; type: functional
Rattus norvegicus [22] = assay: Antiinflammatory activity against D-adjuvant arthritis in uninjected rat paw at the dose of 5 mg/kg by oral administration; type: functional
Rattus norvegicus [23] = assay: Antiinflammatory activity against D-adjuvant arthritis in injected rat paw at the dose of 5 mg/kg by oral administration; type: functional

Q: `CCN(CC)CC(=O)Nc1nc2cc3nc(NC(=O)CN(CC)CC)sc3cc2s1` was tested. Which Activity (Mus musculus [1]) did it give?
A: 83%

Q: What about the inhibition in vivo at 50 mg/kg (Rattus norvegicus [2]) of the same compound?
A: 76%

Q: What about the Inhibition (Rattus norvegicus [3]) of the same compound?
A: 9%

Q: And the Activity (Mus musculus [4])?
A: 82%

Q: What about the Activity (Mus musculus [5]) of the same compound?
A: 67%

Q: What about the inhibition in vivo at 50 mg/kg (Rattus norvegicus [6]) of the same compound?
A: 98%

Q: What about the inhibition in vivo at 50 mg/kg (Rattus norvegicus [7]) of the same compound?
A: 98%

Q: For `CCN(CC)C(C)C(=O)Nc1nc2cc3nc(NC(=O)C(C)N(CC)CC)sc3cc2s1.Cl.Cl` (centres undefined), which Activity (Rattus norvegicus [8]) is on record?
A: -19%

Q: What about the inhibition in vivo at 50 mg/kg (Rattus norvegicus [2]) of the same compound?
A: 0%

Q: And the inhibition in vivo at 50 mg/kg (Rattus norvegicus [6])?
A: 0%

Q: And the Inhibition (Rattus norvegicus [9])?
A: 0%

Q: Which results are given for `COc1ccc2c(c1)c(CC(=O)O)c(C)n2C(=O)c1ccc(Cl)cc1` [INDOMETHACIN]?
A: inhibition in vivo at 2.5 mg/kg (Rattus norvegicus [10]): 71%; inhibition in vivo at 1 mg/kg (Rattus norvegicus [11]): 69%; inhibition in vivo at 1 mg/kg (Rattus norvegicus [12]): 61%; Body weight change (Rattus norvegicus [13]): 18% and 28%; Inhibition (Rattus norvegicus [9]): 63% and 34%

Q: `CCN(CC)CCOc1ccc2c(c1)C(=O)c1cc(OCCN(CC)CC)ccc1-2` [TILORONE] was tested. Which inhibition in vivo at 100 mg/kg (Rattus norvegicus [14]) did it give?
A: 59%

Q: And the Activity (Mus musculus [15])?
A: 28%

Q: What about the inhibition in vivo at 100 mg/kg (Rattus norvegicus [16]) of the same compound?
A: 45%

Q: And the Inhibition (Rattus norvegicus [17])?
A: 53%

Q: And the Activity (Rattus norvegicus [18])?
A: 10%

Q: What about the Inhibition (Rattus norvegicus [3]) of the same compound?
A: 0%

Q: How did the inhibition in vivo at 50 mg/kg (Rattus norvegicus [2]) turn out when `CC1CCC(NCC(=O)Nc2nc3cc4nc(NC(=O)CNC5CCC(C)CC5)sc4cc3s2)CC1` (centres undefined) was run?
A: 21%

Q: What about the Activity (Rattus norvegicus [18]) of the same compound?
A: -4%

Q: And the inhibition in vivo at 50 mg/kg (Rattus norvegicus [6])?
A: 54%

Q: And the Inhibition (Rattus norvegicus [19])?
A: 3%

Q: `CCN(CC)CC(=O)Nc1nc2c(Cl)c3nc(NC(=O)CN(CC)CC)sc3c(Cl)c2s1` was tested. Which inhibition in vivo at 10 mg/kg (Rattus norvegicus [20]) did it give?
A: 71%

Q: What about the inhibition in vivo at 10 mg/kg (Rattus norvegicus [21]) of the same compound?
A: 30%

Q: And the Activity (Rattus norvegicus [18])?
A: -33%

Q: And the Inhibition (Rattus norvegicus [3])?
A: 19%

Q: Which results are given for `CCN(CC)CC(=O)Nc1nc2cc3sc(NC(=O)CN(CC)CC)nc3cc2s1.Cl.Cl`?
A: Activity (Rattus norvegicus [18]): -33%; inhibition in vivo at 5 mg/kg (Rattus norvegicus [22]): 0%; inhibition in vivo at 5 mg/kg (Rattus norvegicus [23]): 11%; Inhibition (Rattus norvegicus [3]): 9%
